Experimental data taken from PMC3325328 (Journal of Medicinal Chemistry, 2012).

Tests used:
human TLR2 [1] = molecular target: T1, human TLR2 (Homo sapiens, UniProt O60603); assay: human TLR2-specific NF-κB reporter gene assay; format: cell-based; settings: for absolute magnitude of TLR2-induced NF-κB activation (in words): Fig. 1
Outline: (§1)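 HEK-Blue reporter cells with NF-κB-driven secreted alkaline phosphatase (sAP) were plated at ~10⁵ cells/mL and grown to confluency. They were then stimulated for 12 h with serially diluted test compound. Extracellular sAP in the supernatant was read spectrophotometrically at 620 nm using an alkaline phosphatase-specific chromogen in the detection medium. Samples were run in quadruplicate, with means and standard deviations shown.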

murine TLR2 = murine TLR2 (Mus musculus, UniProt Q9QUN7); assay: murine TLR2-specific NF-κB reporter gene assay; format: cell-based; settings: for mTLR2-agonistic activity (in words): murine TLR2 reporter gene assay
Sequence of murine TLR2 (Q9QUN7 25-784): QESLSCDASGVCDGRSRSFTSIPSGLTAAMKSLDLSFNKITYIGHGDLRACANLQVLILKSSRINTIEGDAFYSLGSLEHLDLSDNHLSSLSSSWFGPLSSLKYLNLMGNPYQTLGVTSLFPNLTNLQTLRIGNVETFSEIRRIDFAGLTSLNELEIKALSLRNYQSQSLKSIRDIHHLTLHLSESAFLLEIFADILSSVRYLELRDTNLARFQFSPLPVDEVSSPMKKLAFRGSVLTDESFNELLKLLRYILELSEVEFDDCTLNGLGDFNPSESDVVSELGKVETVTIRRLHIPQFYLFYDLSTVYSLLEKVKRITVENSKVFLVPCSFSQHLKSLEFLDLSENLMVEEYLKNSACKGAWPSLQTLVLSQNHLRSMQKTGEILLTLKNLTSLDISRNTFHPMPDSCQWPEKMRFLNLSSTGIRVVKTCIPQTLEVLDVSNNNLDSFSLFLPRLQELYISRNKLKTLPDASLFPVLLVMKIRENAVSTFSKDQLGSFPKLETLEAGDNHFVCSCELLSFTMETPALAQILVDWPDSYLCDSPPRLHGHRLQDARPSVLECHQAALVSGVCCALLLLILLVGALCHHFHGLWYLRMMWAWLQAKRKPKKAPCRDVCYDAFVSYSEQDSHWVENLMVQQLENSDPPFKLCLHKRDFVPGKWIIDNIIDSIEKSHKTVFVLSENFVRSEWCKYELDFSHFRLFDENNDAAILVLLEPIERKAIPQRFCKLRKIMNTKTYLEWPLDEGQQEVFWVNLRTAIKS
Outline: as §1

human TLR2 [2] = molecular target: T1, human TLR2; settings: cited from earlier work

T1 sequence (O60603 21-784): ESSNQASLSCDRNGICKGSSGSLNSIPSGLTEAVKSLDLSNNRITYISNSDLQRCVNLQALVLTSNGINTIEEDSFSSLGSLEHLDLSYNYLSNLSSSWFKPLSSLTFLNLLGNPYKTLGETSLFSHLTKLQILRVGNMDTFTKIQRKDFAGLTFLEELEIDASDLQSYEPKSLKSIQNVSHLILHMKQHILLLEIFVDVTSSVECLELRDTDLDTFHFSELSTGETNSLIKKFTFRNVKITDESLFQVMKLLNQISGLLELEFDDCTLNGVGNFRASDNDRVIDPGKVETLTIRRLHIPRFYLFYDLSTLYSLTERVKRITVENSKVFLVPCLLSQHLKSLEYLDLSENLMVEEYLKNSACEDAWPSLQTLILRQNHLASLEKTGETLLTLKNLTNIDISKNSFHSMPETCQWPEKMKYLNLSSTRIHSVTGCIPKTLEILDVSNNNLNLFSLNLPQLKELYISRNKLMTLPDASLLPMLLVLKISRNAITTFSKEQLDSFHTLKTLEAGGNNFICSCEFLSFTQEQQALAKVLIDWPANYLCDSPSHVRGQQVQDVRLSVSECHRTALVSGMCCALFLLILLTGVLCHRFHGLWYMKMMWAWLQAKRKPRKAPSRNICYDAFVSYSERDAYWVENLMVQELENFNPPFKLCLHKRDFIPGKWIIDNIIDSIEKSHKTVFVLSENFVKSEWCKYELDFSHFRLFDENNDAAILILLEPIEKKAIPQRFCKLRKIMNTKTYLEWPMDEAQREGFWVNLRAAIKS

Structure (SMILES)	hTLR2-agonistic activity (in words) (human TLR2 [1])	further results
CCCCCCCCCCCCCCCC(=O)OCCSC[C@H](NC(C)=O)C(=O)N[C@@H](CO)C(=O)OC [Compound 11d, 2-(((R)-2-acetamido-3-(((S)-3-hydroxy-1-methoxy-1-oxopropan-2-yl)amino)-3-oxopropyl)thio)ethyl palmitate]	–	absolute magnitude of TLR2-induced NF-κB activation (in words) (human TLR2 [1]): far greater
COC(=O)[C@H](CO)NC(=O)[C@@H](N)CSCCOC(=O)c1ccc(-c2ccccc2)cc1 [Compound 6f, 2-(((R)-2-amino-3-(((S)-3-hydroxy-1-methoxy-1-oxopropan-2-yl)amino)-3-oxopropyl)thio)ethyl [1,1'-biphenyl]-4-carboxylate]	complete absence of activity	–
COC(=O)[C@H](CO)NC(=O)[C@@H](N)CSCCOC(=O)c1cccc(-c2ccccc2)c1 [Compound 6g, 2-(((R)-2-amino-3-(((S)-3-hydroxy-1-methoxy-1-oxopropan-2-yl)amino)-3-oxopropyl)thio)ethyl [1,1'-biphenyl]-3-carboxylate]	complete absence of activity	–
CCCCCCCCCCCCCCNCC(=O)OCCSC[C@H](N)C(=O)N[C@@H](CO)C(=O)OC [Compound 10b, (S)-methyl 2-((R)-2-amino-3-((2-(2-(tetradecylamino)acetoxy)ethyl)thio)propanamido)-3-hydroxypropanoate]	completely inactive	–
CCCCCCCCCCCCCCCC(=O)N[C@@H](CSCCOC(=O)CCCCCCCCCCCCCCC)C(=O)N[C@@H](CO)C(=O)OC [Compound 11g, 2-(((R)-3-(((S)-3-hydroxy-1-methoxy-1-oxopropan-2-yl)amino)-3-oxo-2-palmitamidopropyl)thio)ethyl palmitate]	complete loss of activity	–
CCCCCCCCCCCCCCCC(=O)OCCSC[C@H](N)C(=O)N[C@@H](CO)C(=O)OC [Compound 6d]	–	specificity for human versus murine TLR2 (in words) (murine TLR2; human and murine TLR2 reporter gene assays): exquisite specificity in activating human TLR2 (hTLR2), but not murine TLR2 (mTLR2); mTLR2-agonistic activity (in words) (murine TLR2): entirely inactive
CCCCCCCCCCCCCCCC(=O)OCCSC[C@H](NC(=O)C(F)(F)F)C(=O)N[C@@H](CO)C(=O)OC [Compound 11h, 2-(((R)-3-(((S)-3-hydroxy-1-methoxy-1-oxopropan-2-yl)amino)-3-oxo-2-(2,2,2-trifluoroacetamido)propyl)thio)ethyl palmitate]	–	absolute magnitude of TLR2-induced NF-κB activation (in words) (human TLR2 [1]): low magnitude of NF-κB activation
CCCCCCCCCCCCCCCC(=O)OCCCSC[C@H](N)C(=O)N[C@@H](CO)C(=O)OC [Compound 15, 3-((R)-2-amino-3-((S)-3-hydroxy-1-methoxy-1-oxopropan-2-ylamino)-3-oxopropylthio)propyl palmitate]	–	TLR2-agonistic activity (in words), previously identified (human TLR2 [2]): inactive
CCCCCCCCCCCCCCCC(=O)OCCCSC[C@H](NC(C)=O)C(=O)N[C@@H](CO)C(=O)OC [Compound 16, 3-(((R)-2-acetamido-3-(((S)-3-hydroxy-1-methoxy-1-oxopropan-2-yl)amino)-3-oxopropyl)thio)propyl palmitate]	active, albeit much weaker in potency than 11d	–
CCCCCCCCCCCCCCCC(=O)OCCSC[C@H](N)C(=O)N[C@@H](COC(C)=O)C(=O)OC [Compound 14a, 2-(((R)-3-(((S)-3-acetoxy-1-methoxy-1-oxopropan-2-yl)amino)-2-amino-3-oxopropyl)thio)ethyl palmitate]	virtually indistinguishable from that of 6d	–
CCCCCCCCCCCCCCCCCC(=O)OCCSC[C@H](N)C(=O)N[C@@H](CO)C(=O)OC [Compound 6e, 2-(((R)-2-amino-3-(((S)-3-hydroxy-1-methoxy-1-oxopropan-2-yl)amino)-3-oxopropyl)thio)ethyl stearate]	–	mTLR2-agonistic activity (in words) (murine TLR2): entirely inactive
CCCCCCCCCCCCCCN(CCCCCCCCCCCCCC)CC(=O)OCCSC[C@H](N)C(=O)N[C@@H](CO)C(=O)OC [Compound 10a, (S)-methyl 2-((R)-2-amino-3-((2-(2-(ditetradecylamino)acetoxy)ethyl)thio)propanamido)-3-hydroxypropanoate]	completely inactive	–
